Activity calls are given as the source filed them. The calls are words filed in the database; no cut-off is given here.
What was measured:
Chlamydia trachomatis [1] = experiment: Antichlamydial activity against Chlamydia trachomatis L2 serovar VR-902B infected in human HeLa cells assessed as growth inhibition at 50 uM after 24 to 48 hrs by microscopic analysis; assay type: functional
Chlamydia pneumoniae = experiment: Antichlamydial activity against Chlamydia pneumoniae T45 infected in human HeLa cells assessed as growth inhibition at 50 uM after 24 to 48 hrs by microscopic analysis; assay type: functional
[2] = Cytotoxicity against human HeLa cells assessed as cell viability at 50 uM after 48 hrs by resazurin based fluorescence assay; conditions: read-out: Activity
[3] = tested on: Yersinia pseudotuberculosis; experiment: Antimicrobial activity against Yersinia pseudotuberculosis after 20 hrs; assay type: functional
In short: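 Overnight culture diluted into Mueller Hinton broth containing compound at 100, 50, 25 or 12, incubated 37 °C for 20 h; bacterial growth scored by visual inspection to give minimum inhibitory concentration.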

[4] = Aqueous solubility of the compound; assay type: physicochemical; conditions: buffer
[5] = tested on: Yersinia pseudotuberculosis; experiment: Inhibition of type 3 secretion system in Yersinia pseudotuberculosis by yopE luciferase reporter gene assay
In short: (§1)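 T3S inhibition in bacterial cultures measured with a yopE luciferase reporter gene. Compound used in two-fold dilutions from 100 to 12,5 at 1% final DMSO. Result given as percent inhibition relative to 1% DMSO-treated controls.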

Chlamydia trachomatis [6] = experiment: Antichlamydial activity against Chlamydia trachomatis L2 serovar VR-902B infected in human HeLa cells assessed as growth inhibition at 50 uM after 24 to 48 hrs by microscopic analysis in presence of iron sulfate; assay type: functional, organism-based
[7] = tested on: Yersinia pseudotuberculosis; experiment: Inhibition of type 3 secretion system in Yersinia pseudotuberculosis at 100 uM by yopE luciferase reporter gene assay; in short: as §1
[8] = tested on: Yersinia pseudotuberculosis; experiment: Inhibition of phosphatase activity of secreted YopH in Yersinia pseudotuberculosis at 12 to 100 uM by orthogonal assay
In short: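 Orthogonal test of T3S inhibition in bacterial cultures that reads the phosphatase activity of secreted YopH effector protein. Compound used in two-fold dilutions from 100 to 12,5 at 1% final DMSO. Result given as percent inhibition relative to 1% DMSO-treated controls.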

Structure (SMILES)	inhibition (Chlamydia trachomatis [1])	inhibition at 50 µM (Chlamydia pneumoniae) [%]	viability at 48 h, 50 µM [2] [%]	MIC [3] [µM]	inhibition at 50 µM (Chlamydia trachomatis [1]) [%]	solubility [4]	inhibition [5]	growth inhibition (GI) (Chlamydia trachomatis [6])	inhibition [7]	inhibition (Chlamydia pneumoniae)	inhibition [8]
Cc1cc(NS(=O)(=O)c2ccc(NC(=S)Nc3ccc(O)cc3)cc2)no1	inactive	60.8	> 70	> 100	–	–	–	–	–	–	–
CCN(CC)c1ccc(/C=N/NC(=O)c2ccc(/C=C/C(=O)Nc3ccc(S(=O)(=O)Nc4cc(C)on4)cc3)cc2)c(O)c1	–	22.4	–	> 100	28	Insoluble	Dose-dependent effect	–	–	–	–
Cc1cc(NS(=O)(=O)c2ccc(C(=O)N/N=C/c3cc(Br)cc(Br)c3O)cc2)no1	–	99.4	> 70	> 100	65.2	–	Dose-dependent effect	inactive	Active	–	–
Cc1cc(NS(=O)(=O)c2ccc(NC(=O)NCc3ccccc3O)cc2)no1	inactive	–	> 70	> 100	–	–	–	–	–	inactive	–
CCN(CC)c1ccc(/C=N/NC(=O)c2ccc(S(=O)(=O)Nc3cc(C)on3)cc2)c(O)c1	–	100	> 70	> 100	83	–	Dose-dependent effect	inactive	–	–	–
Cc1cc(NS(=O)(=O)c2ccc(NC(=O)/C=C/c3ccc(C(=O)N/N=C/c4cc(Cl)cc(Cl)c4O)cc3)cc2)no1	–	–	> 70	> 100	14.6	–	Dose-dependent effect	–	–	inactive	–
Cc1cc(NS(=O)(=O)c2ccc(C(=O)N/N=C/c3ccc(O)cc3O)cc2)no1	–	–	> 70	> 100	47.4	–	Dose-dependent effect	–	–	inactive	–
Cc1cc(NS(=O)(=O)c2ccc(NC(=O)/C=C/c3ccc(C(=O)N/N=C/c4cccc(F)c4O)cc3)cc2)no1	–	–	> 70	> 100	33.4	–	Dose-dependent effect	–	–	inactive	–
Cc1cc(NS(=O)(=O)c2ccc(NC(=S)NCc3ccccc3O)cc2)no1	inactive	–	> 70	> 100	–	–	–	–	–	inactive	–
Cc1cc(NS(=O)(=O)c2ccc(NC(=O)NCc3ccccc3)cc2)no1	–	–	> 70	> 100	18.5	–	–	–	–	inactive	–
Cc1cc(NS(=O)(=O)c2ccc(NC(=O)Nc3ccc(O)cc3)cc2)no1	–	–	> 70	> 100	9.6	–	–	–	–	inactive	–
Cc1cc(NS(=O)(=O)c2ccc(NC(=O)NC3CCCCC3)cc2)no1	–	–	> 70	> 100	14.8	–	–	–	–	inactive	–
Cc1cc(NS(=O)(=O)c2ccc(NC(=O)/C=C/c3ccc(C(=O)N/N=C/c4cc(Br)ccc4O)cc3)cc2)no1	–	–	> 70	> 100	21.5	–	Dose-dependent effect	–	–	inactive	–
Cc1cc(NS(=O)(=O)c2ccc(C(=O)N/N=C/c3cc(Cl)cc(Cl)c3O)cc2)no1	–	–	> 70	> 100	24.2	–	Dose-dependent effect	–	–	inactive	–
Cc1cc(NS(=O)(=O)c2ccc(NC(S)=NCc3ccccc3)cc2)no1	–	–	> 70	> 100	26.9	–	–	–	–	inactive	–
Cc1cc(NS(=O)(=O)c2ccc(NC(=S)NC3CCCCC3)cc2)no1	–	–	> 70	> 100	26.9	–	–	–	–	inactive	–
Cc1cc(NS(=O)(=O)c2ccc(NC(=O)c3sc4cc(Cl)ccc4c3Cl)cc2)no1	–	–	–	–	–	–	–	Active	inactive	–	inactive

— ChEMBL document CHEMBL3612039, “Design, synthesis and evaluation of novel polypharmacological antichlamydial agents” (Eur J Med Chem, 2015)
